Assay results published in ChEMBL document CHEMBL1275368, “Synthesis and evaluation of pyrazolone compounds as SARS-coronavirus 3C-like protease inhibitors” (Bioorg Med Chem, 2010).
Activity calls are given as the source filed them. No cut-off for these calls is given here.

Legend:
[1] = molecular target: Replicase polyprotein 1ab (Severe acute respiratory syndrome-related coronavirus) (UniProt P0C6X7); assay: Inhibition of SARS coronavirus 3C-like protease at 50 uM by fluorescence plate reader analysis
How it was run: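 Stored recombinant SARS-CoV 3CLpro at –70 °C in Tris/NaCl/EDTA/β-ME/DTT buffer. Screened compounds at 50 μM; those inhibiting >50% went on to the follow-up run.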

[2] = molecular target: Genome polyprotein (Coxsackievirus B3 (strain Nancy)) (UniProt P03313); assay: Inhibition of coxsackievirus B3 3C protease at 50 uM by fluorescence plate reader analysis
HEK293 = assay: Cytotoxicity against HEK293 cells at 200 uM after 24 hrs by MTT assay; format: cell-based; conditions: human, hek293, 24 h
How it was run: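 HEK293 cells seeded at 2×10^5/ml in MEM with 10% FBS at 37 °C and 5% CO2. At 70% confluence, cells were exposed to compound for 24 h. MTT was then added for 4 h at 37 °C. Formazan was dissolved in DMSO after medium removal, and OD at 540 nm was read as cell viability.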

[3] = molecular target: Replicase polyprotein 1ab (Severe acute respiratory syndrome-related coronavirus, UniProt P0C6X7); assay: Inhibition of SARS coronavirus 3C-like protease by fluorescence plate reader analysis
Genome polyprotein = Genome polyprotein (Coxsackievirus B3 (strain Nancy), UniProt P03313); assay: Inhibition of coxsackievirus B3 3C protease by fluorescence plate reader analysis
Chain of Genome polyprotein (P03313 1541-1723 limits assumed): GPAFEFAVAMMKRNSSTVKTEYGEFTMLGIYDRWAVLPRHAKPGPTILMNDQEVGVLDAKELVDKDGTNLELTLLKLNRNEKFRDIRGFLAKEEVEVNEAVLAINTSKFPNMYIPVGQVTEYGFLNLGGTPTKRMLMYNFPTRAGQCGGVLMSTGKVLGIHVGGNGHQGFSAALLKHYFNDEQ

Chain of Genome polyprotein (Coxsackievirus B3 (strain Nancy)) (P03313 whole entry): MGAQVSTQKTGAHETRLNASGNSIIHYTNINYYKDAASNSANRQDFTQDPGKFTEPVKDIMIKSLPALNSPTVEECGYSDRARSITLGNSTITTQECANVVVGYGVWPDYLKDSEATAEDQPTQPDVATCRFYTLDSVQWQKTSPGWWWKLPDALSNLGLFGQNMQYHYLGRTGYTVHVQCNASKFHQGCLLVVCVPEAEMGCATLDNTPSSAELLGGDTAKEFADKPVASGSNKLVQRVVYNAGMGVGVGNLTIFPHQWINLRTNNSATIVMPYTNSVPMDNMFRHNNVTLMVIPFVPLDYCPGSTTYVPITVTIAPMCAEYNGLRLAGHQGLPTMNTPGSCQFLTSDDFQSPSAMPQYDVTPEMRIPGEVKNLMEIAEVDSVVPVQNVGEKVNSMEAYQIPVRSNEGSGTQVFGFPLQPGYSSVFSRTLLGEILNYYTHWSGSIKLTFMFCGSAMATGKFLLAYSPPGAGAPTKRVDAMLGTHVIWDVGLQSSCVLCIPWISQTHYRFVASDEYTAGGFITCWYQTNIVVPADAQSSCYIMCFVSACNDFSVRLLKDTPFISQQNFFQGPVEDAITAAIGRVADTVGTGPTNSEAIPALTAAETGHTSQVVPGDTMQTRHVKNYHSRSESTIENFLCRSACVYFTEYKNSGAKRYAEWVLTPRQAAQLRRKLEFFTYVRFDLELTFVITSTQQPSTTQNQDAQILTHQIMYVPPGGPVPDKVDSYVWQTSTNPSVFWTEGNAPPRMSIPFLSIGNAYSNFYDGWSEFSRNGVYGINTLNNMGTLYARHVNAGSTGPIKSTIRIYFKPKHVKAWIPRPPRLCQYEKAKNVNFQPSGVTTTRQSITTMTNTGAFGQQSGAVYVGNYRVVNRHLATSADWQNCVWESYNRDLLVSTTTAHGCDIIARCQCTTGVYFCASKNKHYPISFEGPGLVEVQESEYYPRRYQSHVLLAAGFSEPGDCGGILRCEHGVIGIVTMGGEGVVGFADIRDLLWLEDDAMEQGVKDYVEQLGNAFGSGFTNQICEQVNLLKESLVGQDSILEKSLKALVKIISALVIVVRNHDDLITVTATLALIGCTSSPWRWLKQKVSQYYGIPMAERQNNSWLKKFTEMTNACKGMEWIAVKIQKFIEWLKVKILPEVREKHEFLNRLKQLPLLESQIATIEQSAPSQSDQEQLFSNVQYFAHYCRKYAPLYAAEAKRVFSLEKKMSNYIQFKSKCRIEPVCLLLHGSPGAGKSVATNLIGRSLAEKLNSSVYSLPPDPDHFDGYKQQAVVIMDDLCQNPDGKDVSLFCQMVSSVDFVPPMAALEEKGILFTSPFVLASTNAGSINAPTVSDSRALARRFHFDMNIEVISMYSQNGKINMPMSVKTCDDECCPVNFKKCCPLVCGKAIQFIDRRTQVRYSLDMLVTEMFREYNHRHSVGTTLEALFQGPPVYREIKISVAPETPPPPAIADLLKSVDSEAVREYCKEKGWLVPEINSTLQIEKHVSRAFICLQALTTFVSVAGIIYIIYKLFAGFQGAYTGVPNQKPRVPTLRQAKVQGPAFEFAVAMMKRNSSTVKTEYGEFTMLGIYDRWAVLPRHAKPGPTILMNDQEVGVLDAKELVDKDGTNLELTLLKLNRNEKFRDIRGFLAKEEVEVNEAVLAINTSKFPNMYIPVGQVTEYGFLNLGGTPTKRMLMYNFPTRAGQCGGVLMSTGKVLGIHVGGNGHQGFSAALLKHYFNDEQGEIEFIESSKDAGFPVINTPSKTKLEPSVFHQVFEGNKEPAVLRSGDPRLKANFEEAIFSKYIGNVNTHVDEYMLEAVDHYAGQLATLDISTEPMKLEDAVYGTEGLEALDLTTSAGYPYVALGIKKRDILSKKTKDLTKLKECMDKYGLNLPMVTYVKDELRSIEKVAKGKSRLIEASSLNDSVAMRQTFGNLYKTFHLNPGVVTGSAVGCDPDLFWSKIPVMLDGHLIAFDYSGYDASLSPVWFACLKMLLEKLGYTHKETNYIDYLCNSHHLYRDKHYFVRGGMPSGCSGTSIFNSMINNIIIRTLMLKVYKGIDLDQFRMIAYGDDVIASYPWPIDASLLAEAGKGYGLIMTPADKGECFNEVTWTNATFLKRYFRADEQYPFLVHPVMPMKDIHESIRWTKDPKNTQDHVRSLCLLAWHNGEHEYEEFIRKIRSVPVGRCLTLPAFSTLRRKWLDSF

Compound | inhibition [1] | inhibition [2] | Activity (HEK293) | IC50 [3] [µM] | IC50 (Genome polyprotein) [µM]
O=C1/C(=C\c2cccc([N+](=O)[O-])c2)C(c2ccccc2)=NN1c1ccccc1 | inactive | inactive | Non-toxic |  | 
O=C1/C(=C\c2ccc(Cl)cc2)C(c2ccccc2)=NN1c1ccc(Cl)cc1 | inactive | inactive | Non-toxic |  | 
N#Cc1ccc(N2N=C(c3ccccc3)/C(=C/c3ccc(C(=O)O)cc3)C2=O)cc1 |  |  | Non-toxic | 5.5 | 20.8
CC(=O)Nc1ccc(/C=C2\C(=O)N(c3ccc(Cl)cc3)N=C2c2ccccc2)cc1 | inactive | inactive | Non-toxic |  | 
O=C(O)c1ccc(/C=C2\C(=O)N(c3ccc(OC(F)(F)F)cc3)N=C2c2ccccc2)cc1 |  |  | Non-toxic | 42 | 98.8
O=C(O)c1ccc(/C=C2\C(=O)N(c3ccccc3)N=C2c2ccccc2)cc1 |  |  | Non-toxic | 18 | 51.1
COc1cccc(/C=C2\C(=O)N(c3ccccc3)N=C2c2ccccc2)c1 | inactive | inactive | Non-toxic |  | 
O=C(O)c1ccc(/C=C2\C(=O)N(c3cccc(Cl)c3)N=C2c2ccccc2)cc1 |  |  | Non-toxic | 10.8 | 17.3
O=C1/C(=C\c2ccc(O)cc2)C(c2ccccc2)=NN1c1ccc(Cl)cc1 | inactive | inactive | Non-toxic |  | 
O=C(O)c1ccc(/C=C2\C(=O)N(c3ccc(F)cc3)N=C2c2ccccc2)cc1 |  |  | Non-toxic | 6.8 | 22.4
O=C(O)c1ccc(/C=C2\C(=O)N(c3ccc(Cl)cc3)N=C2c2ccccc2)cc1 |  |  | Non-toxic | 13.9 | 25
O=C(O)c1ccc(/C=C2\C(=O)N(c3cccc([N+](=O)[O-])c3)N=C2c2ccccc2)cc1 |  |  | Non-toxic | 8.4 | 9.6
O=C1/C(=C\c2ccccc2)C(c2ccccc2)=NN1c1ccccc1 | inactive | inactive | Non-toxic |  | 
COc1ccc(/C=C2\C(=O)N(c3ccc(Cl)cc3)N=C2c2ccccc2)cc1 | inactive | inactive | Non-toxic |  | 
O=C1/C(=C\c2ccccc2)C(c2ccccc2)=NN1c1ccc(Cl)cc1 | inactive | inactive | Non-toxic |  | 
CC(C)c1ccc(N2N=C(c3ccccc3)/C(=C/c3ccc(C(=O)O)cc3)C2=O)cc1 | inactive | inactive | Non-toxic |  | 
CN(C)c1ccc(/C=C2\C(=O)N(c3ccccc3)N=C2c2ccccc2)cc1 | inactive | inactive | Non-toxic |  | 
CC(C)(C)c1ccc(N2N=C(c3ccccc3)/C(=C/c3ccc(C(=O)O)cc3)C2=O)cc1 | inactive | inactive | Non-toxic |  | 
O=C(O)c1ccc(/C=C2\C(=O)N(c3ccc(Cl)c(Cl)c3)N=C2c2ccccc2)cc1 |  |  | Non-toxic | 24.3 | 126
CC(=O)Nc1ccc(/C=C2\C(=O)N(c3ccccc3)N=C2c2ccccc2)cc1 | inactive | inactive | Non-toxic |  | 
COc1ccc(N2N=C(c3ccccc3)/C(=C/c3ccc(C(=O)O)cc3)C2=O)cc1 |  |  | Non-toxic | 12 | 16.6
